# Hits are enriched below; roughly 12% of the tested compounds scored in any of these assays.
# RAM inhibit = inhibitors of the yeast RAM network; inhibition, % at 50 µM; hit rate 1.8% among 190,000; AID 868; S. cerevisiae dse1pr::URA3 reporter, 5-FOA growth OD615, 2 d; analog-sensitive cbk1-as2 kinase mutant strain;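 active means inhibition above a set limit, 3 SD over mean compound inhibition, cut at about 8.4% in these data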;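 further: 0% = DMSO-only wells with no growth and 100% = 10 µM 1-NA-PP1 full growth; inhibition rescues growth on 5-FOA so higher OD means more RAM inhibition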
# ABCG2 inh = inhibitors of human ABCG2 transporter, ABCB1 counter-screen; inhibition, % at 6.6 µM; hit rate 0.1% among 190,000; IgMXP3 cells, JC-1 efflux, flow cytometry;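 active means inhibition above 80%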;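 further: 0% = DMSO and 100% = nicardipine control wells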
# Target sequence (Q9UNQ0 whole entry, looked up): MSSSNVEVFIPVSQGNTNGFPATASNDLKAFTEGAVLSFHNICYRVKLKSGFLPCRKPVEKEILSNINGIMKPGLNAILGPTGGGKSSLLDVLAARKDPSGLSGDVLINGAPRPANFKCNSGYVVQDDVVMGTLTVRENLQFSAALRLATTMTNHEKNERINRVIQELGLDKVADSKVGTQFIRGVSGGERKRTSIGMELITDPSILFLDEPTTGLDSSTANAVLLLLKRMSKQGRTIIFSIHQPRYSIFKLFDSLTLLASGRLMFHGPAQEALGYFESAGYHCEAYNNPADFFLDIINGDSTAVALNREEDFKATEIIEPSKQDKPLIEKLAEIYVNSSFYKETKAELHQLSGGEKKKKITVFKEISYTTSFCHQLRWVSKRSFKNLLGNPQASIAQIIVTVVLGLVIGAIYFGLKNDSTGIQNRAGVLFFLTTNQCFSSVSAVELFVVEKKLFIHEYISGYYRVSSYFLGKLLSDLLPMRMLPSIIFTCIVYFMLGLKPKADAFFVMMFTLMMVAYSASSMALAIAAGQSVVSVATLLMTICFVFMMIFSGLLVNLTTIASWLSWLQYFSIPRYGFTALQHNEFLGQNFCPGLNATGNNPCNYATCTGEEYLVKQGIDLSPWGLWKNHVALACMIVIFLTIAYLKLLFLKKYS
#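 Incubation: cells with compound and JC-1, 10 min at 25 °C, rotating, no wash / Test system: IgMXP3 (ABCG2) plus far-red-tagged CCRF-Adr (ABCB1) cells / Compound dosing: one concentration, 6.6 µM final / Also added: JC-1 fluorescent substrate / Evaluation: efflux inhibition in percent versus controls / Detection: flow cytometry, 530 nm JC-1 signal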
# Lmaj promast = inhibitors of Leishmania major promastigote growth; Leishmania major promastigotes, resazurin fluorescence viability; inhibition, % at 10 µM; hit rate 9% among 200,000; AID 1063; in the data active means inhibition above about 50%;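 further: promastigotes grown with compound for 44 hours at 28 °C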
# ABCB1 inh = blocks JC-1 efflux by human ABCB1 transporter; P08183; CCRF-Adr cells, flow cytometry; inhibition, % at 6.6 µM; hit rate 0.067% among 190,000; in the data active means inhibition above about 40%;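 further: 0% = vehicle and 100% = reference inhibitor; higher value means more JC-1 retained so stronger ABCB1 efflux block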
# WT yeast gro inh = growth inhibition of WT yeast, mitochondrial fusion screen; AID 1362; mitochondrial fusion phenotypic screen, WT strain; inhibition, % at 10 µM; hit rate 2.1% among 190,000; in the data active means inhibition above about 58%; tested in S. cerevisiae
# RAM efflux-def = restores 5-FOA growth of efflux-deficient yeast; max inhibition, %; 1,200 tested, under 10 active; shares compounds with RAM inhibit; S. cerevisiae efflux-deficient reporter strain, 5-FOA growth OD615, 2 days; call rule not given here;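 further: plate controls were vehicle for no effect and reference inhibitor for full effect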
# * marks the source's active call; other numbers are inactive results; · = not tested or not shown.
SMILES,RAM inhibit,ABCG2 inh,Lmaj promast,ABCB1 inh,WT yeast gro inh,RAM efflux-def
Cn1c(=O)c2c(nc(SCC(=O)c3ccccc3F)n2C)n(C)c1=O,0.3,-3.6,-4.4,-2.4,12.9,·
COc1ccc(N(C(=O)Cc2cccs2)C(C(=O)NC2CCCCC2)c2cccn2C)cc1OC (stereo not drawn),4.1,16.4,4.3,5.8,11.0,·
COC(=O)CN(c1ccc(F)cc1)S(=O)(=O)c1ccccc1,-0.8,1.2,-1.9,0.4,2.6,·
CCCC1S/C(=N/N=C/c2ccc(OC)cc2)N(Cc2ccc(OC)cc2)C1=O (stereo not drawn),13.2*,7.9,7.2,1.1,15.6,6.5
CCN(CC)S(=O)(=O)c1ccc(OC)c(NC(=O)CSc2cc(C)ccc2C)c1,15.2*,11.3,72.9*,1.4,29.2,3.0
CC(C)(C)CC(=O)N1CCC(c2nc3c(nnn3Cc3c(F)cccc3Cl)c(=O)[nH]2)CC1,0.2,2.2,-9.8,0.5,-4.5,·
c1ccc(CCNc2ncnc3ccccc23)cc1,2.0,2.1,42.4,0.3,48.0,·
Cn1cc(CNC(=O)CC2C(=O)NCCN2CC(C)(C)C)cn1 (stereo not drawn),0.1,3.0,-4.4,1.0,8.9,·
Cc1ccc(C#N)c(SCc2ccccc2[N+](=O)[O-])n1,4.8,54.6,-4.4,4.0,2.4,·
N#C/C(=C\c1ccc(O)c(O)c1)C(=O)NCCCc1ccccc1,-0.6,1.4,3.2,-0.4,17.9,·
CC(=O)c1ccc(OCC(O)CN2CCN(c3ccccn3)CC2)cc1 (stereo not drawn),0.5,10.5,5.3,0.9,15.1,·
COc1cccc(NC(=S)NCc2ccc3c(c2)cc(C)n3C)c1,11.7*,-1.5,8.2,-0.7,19.6,6.2
CCN(CC)S(=O)(=O)c1ccc(N2CCN(CCO)CC2)nc1,-0.1,-1.5,8.1,-0.3,-12.6,·
O=C(CN1CCOCC1)Nc1cccc(C(=O)Nc2cccc(C(F)(F)F)c2)c1,-0.1,0.8,-0.7,0.1,-8.5,·
O=C(NNC(=S)Nc1ccccc1)c1cc(-c2cccnc2)nc2ccccc12,1.5,13.6,0.6,15.2,24.7,·
COc1ccc(-c2ccc(-c3noc(C4CCCCC4)n3)c(OC)n2)cc1,15.8*,2.5,8.2,0.2,-13.1,5.3
NC(=S)N/N=C\c1c2ccccc2cc2ccccc12,4.3,-12.0,15.4,-2.1,29.3,·
O=C(CSc1nc2c(cnn2-c2ccccc2)c(=O)[nH]1)N1N=C(c2cccs2)CC1c1ccc(F)cc1 (stereo not drawn),12.5*,8.5,68.9*,1.3,8.3,4.9
O=C(NCC(c1cccnc1)N1CCOCC1)C1CCCCC1 (stereo not drawn),1.6,4.4,-6.4,0.8,-9.8,·
COc1ccc(C(=O)O/N=C/c2c(C(F)(F)F)nn(C)c2SCc2ccccc2Cl)cc1,11.9*,4.8,-0.1,0.7,17.9,4.0
O=C(NCc1ccc2c(c1)OCO2)c1cc(-c2ccccn2)nc2ccccc12,13.7*,1.1,9.1,0.3,7.4,3.3
CCOc1ccccc1NC(=O)CN(c1ccc(OC)cc1OC)S(=O)(=O)c1ccccc1[N+](=O)[O-],5.0,5.8,21.7,0.6,2.8,·
CCCCC1S/C(=N/N=C/c2ccc(OC)cc2)N(Cc2ccc(OC)cc2)C1=O (stereo not drawn),13.6*,2.4,1.4,0.7,5.0,6.4
C=CCc1ccc(OCCCCOc2ccc(C(=O)O)cc2)c(OC)c1,0.8,12.6,-9.0,1.7,-14.8,·
CCOC(=O)c1cccc(NC(=O)C2CCN(S(=O)(=O)c3cccs3)CC2)c1,3.2,5.8,8.6,0.8,20.7,·
SMILES,RAM inhibit,ABCG2 inh,Lmaj promast,ABCB1 inh,WT yeast gro inh,RAM efflux-def
Cc1cc(C)n(-c2ccc(C(=O)Oc3ccc4c(c3)OCO4)cc2)n1,12.6*,2.5,-3.5,0.2,12.2,3.2
CCN=c1scc(-c2cccs2)n1/N=C/c1cc(OC)ccc1O,12.2*,20.7,75.3*,0.7,47.4,1.8
CCCN(CCC)c1nc2ccccc2nc1C(C#N)C(=O)OC(C)COC (stereo not drawn),12.7*,1.6,65.6*,1.2,68.1*,1.8
CCn1c2ccccc2c2cc(NC(=O)c3cc(OC)c(OC)c(OC)c3)ccc21,11.7*,1.6,-4.5,0.6,16.3,4.1
C/C(=N\NC(=O)c1ccc(NS(=O)(=O)c2cccs2)cc1)c1ccc(Cl)cc1,0.4,0.5,-1.1,0.3,8.5,·
Cc1oc2ccc(OC(=O)COc3c(F)c(F)c(F)c(F)c3F)cc2c1C(=O)OC(C)C,13.3*,22.4,-2.8,0.1,5.1,2.1
O=C(OCc1nnc(-c2ccccc2)o1)c1ccc2c(c1)OCCO2,3.8,-0.9,-3.9,0.0,7.4,·
O=S(=O)(c1ccc(N=C2NN=C(c3cc(F)ccc3F)CS2)cc1)N1CCOCC1,3.1,-1.6,16.1,-0.6,30.9,·
Cn1cccc1/C=N/N1CCN(c2ccccc2)CC1,0.3,3.4,-5.9,1.0,-16.9,·
Cc1ccc(C(=O)/C=C/c2cn(CC(O)CN3CCOCC3)c3ccccc23)cc1 (stereo not drawn),19.3*,0.9,52.9*,1.2,51.3,1.7
Cc1ccc2nc(NC(=O)CSc3nc4ccccc4o3)sc2c1,0.8,-0.6,-6.2,-0.6,5.0,·
CO/N=C/NC(=O)c1c(OC)ccnc1Oc1cccc(C(F)(F)F)c1,-0.7,2.7,-1.1,0.1,14.2,·
Nc1ncnc(Sc2ccccc2)c1[N+](=O)[O-],72.5*,15.7,30.9,0.3,-8.5,3.8
C/C(=N\NC(=S)NCc1ccccc1)c1ccc(C(C)(C)C)cc1,11.5*,-0.6,12.7,0.9,63.2*,5.1
COc1ccc(/C=C/C(=O)c2ccccc2)cc1COc1ccc(F)cc1,18.8*,1.0,60.3*,0.2,-8.5,5.9
CCN(c1ccccc1)S(=O)(=O)c1ccc(Cl)c(C(=O)NCCc2ccc(OC)cc2)c1,12.3*,13.0,88.8*,2.8,8.3,2.6
CC(=O)N1CC23C=CC(CC2CC12CCCCCC2)O3 (stereo not drawn),-0.6,2.6,9.4,0.9,6.6,·
Cc1nn(-c2ccccc2)c(Cl)c1/C=N/O,-0.8,8.5,-7.5,1.4,-0.1,·
Cc1cc(N)n(-c2ccc(S(N)(=O)=O)cc2[N+](=O)[O-])n1,1.5,9.4,-11.8,1.6,-14.6,·
COc1cc(CNC(=O)c2cccc(COc3ccc(Cl)cc3)c2)cc(OC)c1,11.9*,7.2,-1.5,0.5,-2.9,2.1
Cc1ccc(CNC(=O)c2oc3ccc(S(=O)(=O)N4CCC5(CC4)OCCO5)cc3c2C)cc1,5.1,0.4,21.1,0.4,5.4,·
COc1ccccc1C(=O)N1CCN(Cc2ccc3c(c2)OCO3)CC1,0.3,19.3,-9.7,1.0,-26.4,·
O=C(c1cccs1)N(CC1CCCO1)c1nc(-c2ccccc2)cs1 (stereo not drawn),16.1*,7.2,23.6,0.6,37.6,1.6
Cc1ccccc1OCCNC(=O)c1ccccc1Sc1ccccc1C#N,14.1*,8.7,12.9,1.7,12.2,1.6
C=CCOC(=O)C1=C[C@@H](c2csc3ccccc23)C[C@@H](OCc2ccc(CO)cc2)O1,13.6*,3.0,27.8,1.6,39.3,2.7

# From PubChem
